Calls of active or inactive are those of the source. Square brackets hold non-standard residues; d marks the D form. Peptide text beside a SMILES is read from it. Inp = O=C(O)C1CCNCC1
What was measured:
[1] = molecular target: Mu-type opioid receptor (Rattus norvegicus, UniProt P33535); test: Displacement of [3H]DAMGO from mu opioid receptor in Wistar rat brain membrane; assay type: cell membranes
[2] = species on record: Rattus norvegicus; test: Selectivity ratio of IC50 for delta opioid receptor to IC50 for mu opioid receptor in Wistar rat brain membrane; assay type: cell membranes
Summary of the method: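 Wistar rat brain crude membranes incubated 120 min at 25 °C with peptide and 0.5 nM [3H]DAMGO (MOR) or 0.5 nM [3H][Ile5,6]deltorphin-2 (DOR) in 50 mM Tris/HCl pH 7.4 with 5 mM MgCl2, 1 mM EDTA, 100 mM NaCl, bacitracin.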

[3] = molecular target: Delta-type opioid receptor (Rattus norvegicus, UniProt P33533); test: Displacement of [3H][Ile5,6]deltorphin-2 from delta opioid receptor in Wistar rat brain membrane; assay type: cell membranes
Sequence of Delta-type opioid receptor (P33533 whole entry): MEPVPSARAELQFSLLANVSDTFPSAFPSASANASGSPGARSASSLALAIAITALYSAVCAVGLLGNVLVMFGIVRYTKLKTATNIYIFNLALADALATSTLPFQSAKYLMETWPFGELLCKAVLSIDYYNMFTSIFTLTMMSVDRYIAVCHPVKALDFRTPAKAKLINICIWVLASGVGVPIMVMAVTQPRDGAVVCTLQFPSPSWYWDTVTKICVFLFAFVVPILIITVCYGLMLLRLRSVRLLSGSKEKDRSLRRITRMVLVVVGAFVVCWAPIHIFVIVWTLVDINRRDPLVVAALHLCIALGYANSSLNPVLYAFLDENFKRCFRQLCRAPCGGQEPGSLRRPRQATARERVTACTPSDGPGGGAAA

[4] = Stability in rat brain homogenates assessed as degradation half life; assay type: ADME, tissue-based; settings: brain homogenate
Summary of the method: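 Pooled rat brain homogenate (in 50 mM Tris-HCl pH 7.4, 10 mg protein/ml aliquot) incubated with 0.5 mM peptide stock at 37 °C for 0-60 min; stopped on ice with 1 M HCl, centrifuged. Remaining peptide peak area regressed as ln(A/A0) versus time for k; t1/2 = ln2/k. Three experiments in duplicate.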

[5] = tested on: Mus musculus; test: Antinociceptive activity in Swiss albino CD1 mouse assessed as duration of inhibition of rearing at 3 ng, icv by hot plate test; assay type: functional
Summary of the method: (§1)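 Male Swiss albino CD1 mice (20-22 g), i.c.v. injection into left ventricle in 0.9% NaCl. Hot plate at 55±0.5 °C; latencies to paw licking, rearing and jumping, cut-off 240 s; saline controls. Time-course readings at 5, 10, 20, 30, 45, 60, 90, 120, 150 and 180 min after dosing; duration of effect recorded.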

[6] = tested on: Mus musculus; test: Antinociceptive activity in Swiss albino CD1 mouse assessed as duration of inhibition of jumping at 3 ng, icv by hot plate test; assay type: functional; summary of the method: as §1
[7] = tested on: Mus musculus; test: Antinociceptive activity in Swiss albino CD1 mouse assessed as inhibition of paw licking at 100 ng, icv by hot plate test; assay type: functional, organism-based
Summary of the method: (§2)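 Male Swiss albino CD1 mice (20-22 g), peptide given i.c.v. into left ventricle in 0.9% NaCl. Placed on 55±0.5 °C hot plate 5 min post-injection; latency to paw licking (also rearing, jumping) versus saline-injected controls; cut-off 240 s. Dose-response curves; mean ± SEM, 10 mice per group.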

[8] = tested on: Mus musculus; test: Antinociceptive activity in Swiss albino CD1 mouse assessed as duration of inhibition of paw licking at 3 ng, icv by hot plate test; assay type: functional; summary of the method: as §1
[9] = tested on: Mus musculus; test: Antinociceptive activity in Swiss albino CD1 mouse assessed as duration of inhibition of rearing at 0.1 ng, icv by hot plate test; assay type: functional; summary of the method: as §1
[10] = tested on: Mus musculus; test: Antinociceptive activity in Swiss albino CD1 mouse assessed as inhibition of paw licking at 3 ng, icv by hot plate test; assay type: functional, organism-based; summary of the method: as §2
[11] = tested on: Mus musculus; test: Antinociceptive activity in icv dosed Swiss albino CD1 mouse assessed as inhibition of rearing by hot plate test in presence of MOR antagonist beta-funaltrexamine; assay type: functional, organism-based
Summary of the method: (§3)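 CD1 male mice given peptide i.c.v. in 0.9% NaCl with MOR antagonist β-funaltrexamine (1 µg). Hot plate at 55±0.5 °C, 240 s cut-off; latencies to paw licking, rearing and jumping versus controls. Mean ± SEM of 10 mice per group; two-way ANOVA followed by Student-Newman-Keuls test.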

[12] = tested on: Mus musculus; test: Antinociceptive activity in Swiss albino CD1 mouse assessed as duration of inhibition of jumping at 0.1 ng, icv by hot plate test; assay type: functional; summary of the method: as §1
[13] = tested on: Mus musculus; test: Antinociceptive activity in icv dosed Swiss albino CD1 mouse assessed as inhibition of paw licking by hot plate test in presence of MOR antagonist beta-funaltrexamine; assay type: functional, organism-based; summary of the method: as §3
[14] = tested on: Mus musculus; test: Antinociceptive activity in icv dosed Swiss albino CD1 mouse assessed as inhibition of paw licking by hot plate test; assay type: functional, organism-based; summary of the method: as §2
[15] = tested on: Mus musculus; test: Antinociceptive activity in iv dosed Swiss albino CD1 mouse assessed as inhibition of paw licking by hot plate test; assay type: functional, organism-based
[16] = tested on: Mus musculus; test: Antinociceptive activity in Swiss albino CD1 mouse assessed as duration of inhibition of paw licking at 0.1 ng, icv by hot plate test; assay type: functional; summary of the method: as §1
[17] = molecular target: T1, Mu-type opioid receptor (Homo sapiens, UniProt P35372); test: Binding affinity to recombinant OPRM1 receptor immobilized on biosensor assessed as association rate constant by BIAcore X system
T1 sequence (P35372 whole entry): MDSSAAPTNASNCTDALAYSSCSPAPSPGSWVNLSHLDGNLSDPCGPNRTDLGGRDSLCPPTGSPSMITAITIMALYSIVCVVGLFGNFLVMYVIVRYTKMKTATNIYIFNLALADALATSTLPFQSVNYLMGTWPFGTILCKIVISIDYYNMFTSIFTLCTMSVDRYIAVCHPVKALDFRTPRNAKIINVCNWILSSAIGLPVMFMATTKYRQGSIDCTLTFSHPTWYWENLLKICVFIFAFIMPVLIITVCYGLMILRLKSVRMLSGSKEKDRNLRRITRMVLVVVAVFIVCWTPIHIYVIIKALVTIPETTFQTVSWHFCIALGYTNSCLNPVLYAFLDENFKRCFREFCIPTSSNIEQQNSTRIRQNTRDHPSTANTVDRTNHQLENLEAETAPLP
Summary of the method: (§4)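 Surface plasmon resonance at 37 °C: recombinant OPRM1 protein immobilised on CM5 chip by amine coupling (10 µg/ml in 10 mM sodium acetate, pH 5.0). Peptides at about 0.4 mM in HBS (10 mM HEPES, 150 mM NaCl, 3 mM EDTA, 0.005% P20, pH 7.4) injected 30 s at 20 µl/min; association/dissociation RU fitted for ka and kd.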

[18] = molecular target: T1, Mu-type opioid receptor; test: Binding affinity to recombinant OPRM1 receptor immobilized on biosensor assessed as dissociation rate constant by BIAcore X system; summary of the method: as §4
[19] = tested on: Mus musculus; test: Antinociceptive activity in icv dosed Swiss albino CD1 mouse assessed as inhibition of jumping by hot plate test in presence of MOR antagonist beta-funaltrexamine; assay type: functional, organism-based; summary of the method: as §3

Sequence of Mu-type opioid receptor (Rattus norvegicus, UniProt P33535) (P33535 whole entry): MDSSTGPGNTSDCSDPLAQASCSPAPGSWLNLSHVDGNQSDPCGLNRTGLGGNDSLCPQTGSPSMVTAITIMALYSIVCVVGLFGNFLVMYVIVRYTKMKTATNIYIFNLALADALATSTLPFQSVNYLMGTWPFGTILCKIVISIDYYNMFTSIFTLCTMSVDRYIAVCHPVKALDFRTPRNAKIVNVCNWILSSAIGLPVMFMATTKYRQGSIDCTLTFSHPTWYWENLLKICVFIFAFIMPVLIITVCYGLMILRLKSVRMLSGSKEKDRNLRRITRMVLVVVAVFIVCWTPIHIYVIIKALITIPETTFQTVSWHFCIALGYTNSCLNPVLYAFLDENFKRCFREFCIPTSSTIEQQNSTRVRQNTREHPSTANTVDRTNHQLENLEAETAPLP

NC(=O)[C@H](Cc1ccccc1)NC(=O)[C@H](Cc1ccccc1)NC(=O)[C@@H]1CCCCN1C(=O)[C@@H](N)Cc1ccc(O)cc1
IC50 [1]: 80 nM
Ratio IC50 [2]: > 12.5
IC50 [3]: > 1000 nM
half-life [4]: 6.8 min

NC(=O)[C@H](Cc1ccccc1)NC(=O)[C@H](Cc1c[nH]c2ccccc12)NC(=O)[C@@H]1CCCN(C(=O)[C@@H](N)Cc2ccc(O)cc2)C1
IC50 [1]: 3.55 nM
Ratio IC50 [2]: > 281
IC50 [3]: > 1000 nM
half-life [4]: 29.6 min

NC(=O)[C@H](Cc1ccccc1)NC(=O)[C@H](Cc1ccccc1)NC(=O)[C@@H]1CCCN1C(=O)[C@@H](N)Cc1ccc(O)cc1 [ENDOMORPHIN 2]
Activity [5]: 50 min
Activity [6]: 50 min
half-life [4]: 4.8 min
Activity [7]: Active
Activity [8]: 50 min

NC(=O)[C@H](Cc1ccccc1)NC(=O)[C@H](Cc1c[nH]c2ccccc12)NC(=O)C1CCN(C(=O)[C@@H](N)Cc2ccc(O)cc2)CC1 (H-Y[Inp]WF-NH2)
IC50 [1]: 401 nM
Ratio IC50 [2]: 2.15
IC50 [3]: 860 nM
half-life [4]: 78.5 min

NC(=O)[C@H](Cc1ccccc1)NC(=O)[C@H](Cc1c[nH]c2ccccc12)NC(=O)[C@@H]1CCCN1C(=O)[C@@H](N)Cc1ccc(O)cc1 [ENDOMORPHIN-1]
half-life [4]: 6.02 min

NC(=O)[C@H](Cc1ccccc1)NC(=O)[C@H](Cc1c[nH]c2ccccc12)NC(=O)[C@@H]1CCCCN1C(=O)[C@@H](N)Cc1ccc(O)cc1
IC50 [1]: 20.4 nM
Ratio IC50 [2]: > 49
IC50 [3]: > 1000 nM
half-life [4]: 9.68 min

Cc1cc(O)cc(C)c1C[C@H](N)C(=O)N1CCC[C@@H](C(=O)N[C@@H](Cc2ccccc2)C(=O)N[C@@H](Cc2ccccc2)C(N)=O)C1
IC50 [1]: 0.035 nM
Activity [9]: >170 min
Activity [10]: Active
Activity [11]: inactive
Activity [12]: >170 min
AC50 [13]: Not Active
Ratio IC50 [2]: > 1000
Activity [14]: Dose-dependent effect
Activity [15]: inactive
IC50 [3]: 407 nM
half-life [4]: 30.9 min
Activity [16]: >170 min
Ka [17]: 515 M⁻¹ s⁻¹
Kd [18]: 0.29 s⁻¹
Activity [19]: inactive

Cc1cc(O)cc(C)c1C[C@H](N)C(=O)N1CCC[C@@H](C(=O)N[C@@H](Cc2c[nH]c3ccccc23)C(=O)N[C@@H](Cc2ccccc2)C(N)=O)C1
IC50 [1]: 0.38 nM
Ratio IC50 [2]: 234
IC50 [3]: 89 nM
half-life [4]: 35.8 min

NC(=O)[C@H](Cc1ccccc1)NC(=O)[C@H](Cc1ccccc1)NC(=O)[C@@H]1CCCN(C(=O)[C@@H](N)Cc2ccc(O)cc2)C1
IC50 [1]: 0.04 nM
Activity [9]: 150 min
Activity [11]: inactive
Activity [12]: 150 min
AC50 [13]: Not Active
Ratio IC50 [2]: > 1000
Activity [14]: Dose-dependent effect
Activity [15]: inactive
IC50 [3]: > 1000 nM
half-life [4]: 48 min
Activity [16]: 150 min
Ka [17]: 570 M⁻¹ s⁻¹
Activity [7]: Active
Kd [18]: 0.55 s⁻¹
Activity [19]: inactive
